{"data": "Experimental data gathered from unrelated publications", "note": "Protocols differ between the studies behind these lines."}
{"Compound": "C[C@@H]1[C@H](O)[C@@H](C)/C=C/C=C/C=C/C=C/C=C/C=C/C=C/[C@H](O[C@@H]2O[C@H](C)[C@@H](O)[C@H](N)[C@@H]2O)C[C@@H]2O[C@](O)(C[C@@H](O)C[C@@H](O)[C@H](O)CC[C@@H](O)C[C@@H](O)CC(=O)O[C@H]1C)C[C@H](O)[C@H]2C(=O)O", "organism": "Leishmania major", "assay": "parasite growth", "system": "J774.A1", "setting": "72 h, intracellular, amastigote", "quantity": "IC50", "result": "17.5 µM"}
{"Compound": "C/C(=N\\N=C(/C)c1c(O)c2ccccc2oc1=O)c1c(O)c2ccccc2oc1=O", "organism": "Aspergillus glaucus", "assay": "microbial growth, broth dilution", "setting": "48 h", "quantity": "MIC", "result": "31.2 µg/mL"}
{"Compound": "CN1CCN(c2ncc(-c3ccc4nncc(Nc5cnccn5)c4c3)cn2)CC1", "organism": "Leishmania major", "assay": "parasite growth", "setting": "intracellular, amastigote", "quantity": "EC50", "result": "> 5 µM"}
{"Compound": "S=C(NN=Cc1ccc(Br)cc1)Nc1cccnc1", "organism": "Leishmania major", "assay": "parasite growth", "system": "J774.A1", "setting": "72 h, intracellular, amastigote", "quantity": "IC50", "result": "627 µM"}
{"Compound": "COc1c(N2C[C@@H]3CCCN[C@@H]3C2)c(F)cc2c(=O)c(C(=O)O)cn(C3CC3)c12", "organism": "Enterococcus faecalis", "assay": "microbial growth, broth dilution", "setting": "clinical isolate", "quantity": "MIC90", "result": "1 µg/mL"}
{"Compound": "COc1ccc(C=NNC(=S)Nc2cccnc2)cc1OC", "organism": "Leishmania major", "assay": "parasite growth, MTT", "setting": "72 h, promastigote", "quantity": "IC50", "result": "1080 µM"}
{"Compound": "COc1ccc(Nc2cnnc3ccc(-c4cnc(N5CCN(C)CC5)nc4)cc23)cc1Cl", "organism": "Leishmania major", "assay": "parasite growth", "setting": "intracellular, amastigote", "quantity": "EC50", "result": "> 22 µM"}
{"Compound": "C/C(=N\\CCNCCNCC/N=C(\\C)c1c(O)c2ccccc2oc1=O)c1c(O)c2ccccc2oc1=O", "organism": "Aspergillus glaucus", "assay": "microbial growth, broth dilution", "setting": "48 h", "quantity": "MIC", "result": "125 µg/mL"}
{"Compound": "CNC(=S)NN=Cc1ccc(F)cc1", "organism": "Leishmania major", "assay": "parasite growth", "system": "J774.A1", "setting": "72 h, intracellular, amastigote", "quantity": "IC50", "result": "319 µM"}
{"Compound": "CCCCCCCCCCCC[N+](C)(C)Cc1ccccc1", "organism": "Enterococcus faecalis", "assay": "microbial growth", "quantity": "MIC", "result": "63 µM"}
{"Compound": "CN1CCN(c2ccc(-c3ccc4nncc(Nc5cnccn5)c4c3)cc2)CC1", "organism": "Leishmania major", "assay": "parasite growth", "setting": "intracellular, amastigote", "quantity": "EC50", "result": "> 13 µM"}
{"Compound": "CNC(=S)NN=Cc1ccc(C)cc1", "organism": "Leishmania major", "assay": "parasite growth, MTT", "setting": "72 h, promastigote", "quantity": "IC50", "result": "938 µM"}
{"Compound": "Cc1ccc(Nc2cnnc3cc(-c4ccc(N5CCN(C)CC5)cc4)ccc23)cn1", "organism": "Leishmania major", "assay": "parasite growth", "setting": "intracellular, amastigote", "quantity": "EC50", "result": "> 24 µM"}
{"Compound": "C/C(=N\\CCNCC/N=C(\\C)c1c(O)c2ccccc2oc1=O)c1c(O)c2ccccc2oc1=O", "organism": "Aspergillus glaucus", "assay": "microbial growth, broth dilution", "setting": "48 h", "quantity": "MIC", "result": "31.2 µg/mL"}
{"Compound": "COc1ccc(Nc2cnnc3ccc(-c4ccc(N5CCN(C)CC5)cc4)cc23)cc1Cl", "organism": "Leishmania major", "assay": "parasite growth", "setting": "intracellular, amastigote", "quantity": "EC50", "result": "> 22 µM"}
{"Compound": "CC1(C)S[C@@H]2[C@H](NC(=O)[C@H](N)c3ccccc3)C(=O)N2[C@H]1C(=O)O", "organism": "Enterococcus faecalis", "assay": "microbial growth, agar dilution", "system": "ATCC29212", "quantity": "MIC", "result": "64 µg/mL"}
{"Compound": "CN1CCN(c2ccc(-c3ccc4c(Nc5cnccn5)cnnc4c3)cc2)CC1", "organism": "Leishmania major", "assay": "parasite growth", "setting": "intracellular, amastigote", "quantity": "EC50", "result": "> 25 µM"}
{"Compound": "OC(Cn1cncn1)(Cn1cncn1)c1ccc(F)cc1F", "organism": "Aspergillus fumigatus", "assay": "microbial growth, broth dilution", "system": "AF293", "setting": "48 h", "quantity": "MIC", "result": "> 64 µg/mL"}
{"Compound": "C/C(=N\\c1nc(N)nc(/N=C(\\C)c2c(O)c3ccccc3oc2=O)n1)c1c(O)c2ccccc2oc1=O", "organism": "Aspergillus glaucus", "assay": "microbial growth, broth dilution", "setting": "48 h", "quantity": "MIC", "result": "31.2 µg/mL"}
{"Compound": "CN[C@H](CC(C)C)C(=O)N[C@H]1C(=O)N[C@@H](CC(N)=O)C(=O)N[C@H]2C(=O)N[C@H]3C(=O)N[C@H](C(=O)N[C@H](C(=O)O)c4cc(O)cc(O)c4-c4cc3ccc4O)[C@H](O)c3ccc(c(Cl)c3)Oc3cc2cc(c3O[C@@H]2O[C@H](CO)[C@@H](O)[C@H](O)[C@H]2O[C@H]2C[C@](C)(N)[C@H](O)[C@H](C)O2)Oc2ccc(cc2Cl)[C@H]1O", "organism": "Enterococcus faecalis", "assay": "microbial growth, broth dilution", "setting": "clinical isolate", "quantity": "MIC50", "result": "2 µg/mL"}
{"Compound": "[H]/N=C(\\N/C(=N/[H])NCCCCCCNC(=N)NC(=N)Nc1ccc(Cl)cc1)Nc1ccc(Cl)cc1", "organism": "Enterococcus faecalis", "assay": "microbial growth", "quantity": "MIC", "result": "4 µM"}
{"Compound": "CC[C@H]1OC(=O)[C@H](C)[C@@H](O[C@H]2C[C@@](C)(OC)[C@@H](O)[C@H](C)O2)[C@H](C)[C@@H](O[C@@H]2O[C@H](C)C[C@H](N(C)C)[C@H]2O)[C@](C)(O)C[C@@H](C)/C(=N\\OCOCCOC)[C@H](C)[C@@H](O)[C@]1(C)O", "organism": "Enterococcus faecalis", "assay": "microbial growth, agar dilution", "system": "ATCC29212", "quantity": "MIC", "result": "128 µg/mL"}
{"Compound": "CNC(=S)NN=Cc1ccc(OC)c(OC)c1", "organism": "Leishmania major", "assay": "parasite growth, MTT", "setting": "72 h, promastigote", "quantity": "IC50", "result": "54.3 µM"}
{"Compound": "C=C[C@]1(C)C[C@@H](OC(=O)CS[C@@H]2C[C@H]3CC[C@@H](C2)N3C)[C@]2(C)[C@H](C)CC[C@]3(CCC(=O)[C@H]32)[C@@H](C)[C@@H]1O", "organism": "Enterococcus faecalis", "assay": "microbial growth", "setting": "clinical isolate", "quantity": "MIC90", "result": "> 128 µg/mL"}
{"Compound": "COc1ccc(Nc2cnnc3cc(-c4cnc(N5CCCN(C)CC5)nc4)ccc23)cc1Cl", "organism": "Leishmania major", "assay": "parasite growth", "setting": "intracellular, amastigote", "quantity": "EC50", "result": "> 2.1 µM"}
{"Compound": "CNC(=S)NN=Cc1ccc([N+](=O)[O-])cc1", "organism": "Leishmania major", "assay": "parasite growth", "system": "J774.A1", "setting": "72 h, intracellular, amastigote", "quantity": "IC50", "result": "177 µM"}
{"Compound": "CC(=O)N1CCN(c2ccc(OCC3COC(Cn4ccnc4)(c4ccc(Cl)cc4Cl)O3)cc2)CC1 (stereo not shown)", "organism": "Aspergillus glaucus", "assay": "microbial growth, broth dilution", "setting": "48 h", "quantity": "MIC", "result": "7.8 µg/mL"}
{"Compound": "Cc1c2c(nn1C)CSCc1cc(n(C)n1)CSc1cc(c3ccccc3c1)OCCCc1c(C(=O)O)n(C)c3c-2c(Cl)ccc13", "organism": "Enterococcus faecalis", "assay": "microbial growth, broth dilution", "setting": "clinical isolate", "quantity": "MIC90", "result": "25 µM"}
{"Compound": "COc1ccc(C=NNC(=S)Nc2cccnc2)cc1", "organism": "Leishmania major", "assay": "parasite growth, MTT", "setting": "72 h, promastigote", "quantity": "IC50", "result": "1000 µM"}
{"Compound": "CC(=O)NC[C@H]1CN(c2ccc(N3CCOCC3)c(F)c2)C(=O)O1", "organism": "Enterococcus faecalis", "assay": "microbial growth, broth dilution", "setting": "clinical isolate", "quantity": "MIC90", "result": "1 µg/mL"}
{"Compound": "Cc1ccc(Nc2cnnc3cc(-c4cnc(N5CCCN(C)CC5)nc4)ccc23)cn1", "organism": "Leishmania major", "assay": "parasite growth", "setting": "intracellular, amastigote", "quantity": "EC50", "result": "> 23 µM"}
